From ChEMBL document CHEMBL1152686, “Development and characterization of lysine based tripeptide analogues as inhibitors of Sir2 activity” (Bioorg Med Chem, 2009)
Active and inactive are the calls of the source. The rule behind the calls is not given here.

Tests used:
Plasmodium falciparum [1] = assay: Inhibition of His-tagged Plasmodium falciparum Sir2 expressed in Escherichia coli at t500 uM preincubated 5 min before substrate assay mixture addition by FRET assay
How it was run: (§1)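 Recombinant C-terminal His-tagged PfSir2 from E. coli BL21(DE3), Ni-NTA purified. Enzyme preincubated with inhibitor 5 min, then added to mix of 5 mM Tris-HCl pH 8.0, trichostatin A and trypsin with acetyl-lysine EDANS–DABCYL peptide. Deacetylation allows trypsin cleavage and a rise in fluorescence. Read at 37 °C on a spectrofluorimeter.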

[2] = Inhibition of His-tagged Plasmodium falciparum Sir2 expressed in Escherichia coli preincubated 5 min before substrate assay mixture addition by FRET assay; how it was run: as §1
[3] = Noncompetitive inhibition of His-tagged Plasmodium falciparum Sir2 expressed in Escherichia coli measured by secondary plot of intercept versus inhibitor concentration in presence of saturating NAD+ levels by FRET assay
How it was run: (§2)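 His-tagged PfSir2 from E. coli, coupled FRET assay (acetyl-lysine EDANS–DABCYL peptide, trypsin cleavage after deacetylation), 37 °C. Initial velocities measured with one substrate varied, the other fixed at saturating level, at several fixed inhibitor levels. Parameters from non-linear regression. Lineweaver–Burk plots, plus secondary slope and intercept plots versus [I], fit linearly or by second-order polynomial. Two independently purified enzyme batches.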

[4] = Noncompetitive inhibition of His-tagged Plasmodium falciparum Sir2 expressed in Escherichia coli measured by primary plot of enzyme kinetics in presence of saturating NAD+ levels by FRET assay; how it was run: as §2
[5] = Noncompetitive inhibition of His-tagged Plasmodium falciparum Sir2 expressed in Escherichia coli measured by secondary plot of slope versus inhibitor concentration in presence of saturating NAD+ levels by FRET assay; how it was run: as §2
[6] = Competitive inhibition of His-tagged Plasmodium falciparum Sir2 expressed in Escherichia coli measured by primary plot of enzyme kinetics in presence of saturating acetylated peptide levels by FRET assay; how it was run: as §2
[7] = biological target: T1, NAD-dependent protein deacetylase sirtuin-1 (Homo sapiens) (UniProt Q96EB6); assay: Inhibition of human Sirt1
T1 sequence (whole entry): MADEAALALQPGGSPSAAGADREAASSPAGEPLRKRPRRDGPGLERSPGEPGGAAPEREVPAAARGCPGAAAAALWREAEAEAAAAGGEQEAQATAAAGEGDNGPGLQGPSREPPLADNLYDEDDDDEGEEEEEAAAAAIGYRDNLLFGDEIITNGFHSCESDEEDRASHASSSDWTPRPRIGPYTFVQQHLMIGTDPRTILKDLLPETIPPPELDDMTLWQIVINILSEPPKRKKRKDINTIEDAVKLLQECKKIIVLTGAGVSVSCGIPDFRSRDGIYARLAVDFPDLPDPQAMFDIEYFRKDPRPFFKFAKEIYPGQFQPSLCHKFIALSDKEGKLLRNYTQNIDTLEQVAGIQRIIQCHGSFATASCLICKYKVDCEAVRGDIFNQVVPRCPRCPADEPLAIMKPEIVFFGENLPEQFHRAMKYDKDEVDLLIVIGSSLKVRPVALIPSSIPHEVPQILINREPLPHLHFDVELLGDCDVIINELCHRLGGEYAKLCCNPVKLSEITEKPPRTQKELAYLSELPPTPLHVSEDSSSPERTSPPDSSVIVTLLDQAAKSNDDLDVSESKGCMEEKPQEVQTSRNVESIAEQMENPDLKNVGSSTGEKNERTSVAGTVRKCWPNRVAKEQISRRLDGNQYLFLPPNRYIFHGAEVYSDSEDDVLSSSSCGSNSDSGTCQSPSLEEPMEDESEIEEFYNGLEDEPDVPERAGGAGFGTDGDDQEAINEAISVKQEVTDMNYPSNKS

[8] = Competitive inhibition of His-tagged Plasmodium falciparum Sir2 expressed in Escherichia coli measured by secondary plot of slope versus inhibitor concentration in presence of saturating acetylated peptide levels by FRET assay; how it was run: as §2
Plasmodium falciparum [9] = assay: Antiplasmodial activity against Plasmodium falciparum 3D7 infected in human O+ erythrocytes assessed as inhibition of parasite growth in intraerythrocytic stage after 24 hrs by [3H]hypoxanthine incorporation assay; assay type: functional, organism-based
How it was run: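 P. falciparum 3D7 grown in human O+ erythrocytes at 5% hematocrit, RPMI 1640 with 10% human serum. Compound in DMSO, twofold serial dilutions from 400 to 0.2 µM. Wells at 2% parasitemia and 2% hematocrit, 37 °C in candle jar. After 24 h, 1.0 µCi [3H]hypoxanthine added per well for another 12 h. Filter-harvested counts; IC50 by interpolation from log plot. Done twice in duplicate.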

Structure (SMILES)	inhibition (Plasmodium falciparum [1])	IC50 [2] [µM]	inhibition (qualitative call) [7]	Ki [3] [µM]	Ki [4] [µM]	Ki [5] [µM]	Ki [6] [µM]	Ki [8] [µM]	IC50 (Plasmodium falciparum [9]) [µM]
C#CCOC(=O)NCCCC[C@H](NC(=O)OC(C)(C)C)C(=O)O	inactive								
COC(=O)[C@@H](NC(=O)[C@H](CCCCNC(=O)OCc1cn([C@@H]2O[C@H]([C@@H]3COC(C)(C)O3)[C@@H]3OC(C)(C)O[C@@H]32)nn1)NC(=O)[C@H](Cc1ccccc1)NC(=O)OC(C)(C)C)C(C)C		34	Active	125	122	90	58	62	
CC(=O)O[C@H]1C[C@H](n2cc(C)c(=O)[nH]c2=O)O[C@@H]1Cn1cc(COC(=O)NCCCC[C@H](NC(=O)OC(C)(C)C)C(=O)OCc2ccccc2)nn1	inactive								
C#CCOC(=O)NCCCC[C@H](NC(=O)OC(C)(C)C)C(=O)N[C@H](C(=O)OC)C(C)C	inactive								

The next lines start with results.

inhibition (Plasmodium falciparum [1])	IC50 [2] [µM]	inhibition (qualitative call) [7]	Structure (SMILES)	Ki [3] [µM]	Ki [4] [µM]	Ki [5] [µM]	Ki [6] [µM]	Ki [8] [µM]	IC50 (Plasmodium falciparum [9]) [µM]
	23	Active	COC(=O)[C@@H](NC(=O)[C@H](CCCCNC(=O)OCc1cn(C[C@H]2O[C@H](OC)[C@H](OC(C)=O)[C@@H](OC(C)=O)[C@@H]2OC(C)=O)nn1)NC(=O)[C@H](Cc1ccccc1)NC(=O)OC(C)(C)C)C(C)C	119	134	90	60	60	9.8
	33	Active	COC(=O)[C@@H](NC(=O)[C@H](CCCCNC(=O)OCc1cn(C[C@H]2O[C@@H](n3cc(C)c(=O)[nH]c3=O)C[C@@H]2OC(C)=O)nn1)NC(=O)[C@H](Cc1ccccc1)NC(=O)OC(C)(C)C)C(C)C	113	124	115	60	64	
	151	Active	COC(=O)[C@@H](NC(=O)[C@H](CCCCNC(=O)OCc1cn([C@@H]2O[C@H](COC(C)=O)[C@H](OC(C)=O)[C@H](OC(C)=O)[C@H]2OC(C)=O)nn1)NC(=O)[C@H](Cc1ccccc1)NC(=O)OC(C)(C)C)C(C)C	193	154	172	85	80	
